According to ChEMBL document CHEMBL1177711, “Novel quinolizidinyl derivatives as antiarrhythmic agents: 2. Further investigation” (J Med Chem, 2010):

Columns and labels:
[1] = Negative inotropic activity against potassium-induced contraction in guinea pig left atrium assessed as decrease in developed tension; assay type: functional, tissue-based; details: Cavia porcellus, Cardiac atrium
[2] = Negative chronotropic activity against potassium-induced contraction in guinea pig left atrium assessed as decrease atrial rate at 10 uM relative to control; assay type: functional, Cavia porcellus, Cardiac atrium; set-up: scale not given: the % may be the effect or the level left
Aorta [3] = assay: Vasorelaxant activity in potassium depolarized guinea pig aortic strip assessed as inhibition of calcium-induced contraction at 50 uM; assay type: functional; details: Cavia porcellus
[4] = Negative inotropic activity against potassium-induced contraction in guinea pig left atrium assessed as decrease in developed tension at 1 uM relative to control; assay type: functional, Cavia porcellus, Cardiac atrium; set-up: scale not given: the % may be the effect or the level left
[5] = Antiarrhythmic activity in sinusoidal alternating current-induced guinea pig left atrium assessed as increase in current strength at which extra beats occur at 10 uM measured every 30 mins; assay type: functional, Cavia porcellus, Cardiac atrium
How it was run: (§1)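 Isolated guinea pig left atria, electrically driven at 1 Hz, were exposed to sinusoidal alternating current to induce arrhythmia. The read-out was the rise in the ac-arrhythmia threshold over concentrations up to 100 μM.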

Heart [6] = assay: Cardioprotective effect in Langendorff perfused guinea pig spontaneously beating […] assessed as heart rat at 1 uM (RVb = 175 to 190 +/- 5 to 11 bpm); assay type: functional, Cavia porcellus
[7] = Cardioprotective effect in Langendorff perfused guinea pig spontaneously beating […] assessed as atrioventicular conduction time at 0.01 uM (RVb = 50 to 55 +/- 1 to 4 ms); assay type: functional; details: Cavia porcellus
How it was run: (§2)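 Whole guinea pig hearts were Langendorff-perfused and their ECG recorded at graded concentrations. Intervals read were PR (atrioventricular conduction time), QT (ventricular action potential duration) and QRS (intraventricular conduction time).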

[8] = Antiarrhythmic activity in sinusoidal alternating current-induced guinea pig left atrium assessed as increase in current strength at which extra beats occur at 100 uM measured every 30 mins; assay type: functional, Cavia porcellus, Cardiac atrium; how it was run: as §1
[9] = Cardioprotective effect in Langendorff perfused guinea pig spontaneously beating […] assessed as intraventicular conduction time at 10 uM (RVb = 19 to 24 +/- 1 to 2 ms); assay type: functional; details: Cavia porcellus; how it was run: as §2
Heart [10] = assay: Cardioprotective effect in Langendorff perfused guinea pig spontaneously beating […] assessed as heart rat at 0.001 uM (RVb = 175 to 190 +/- 5 to 11 bpm); assay type: functional, Cavia porcellus
[11] = Cardioprotective effect in Langendorff perfused guinea pig spontaneously beating […] assessed as duration of ventricular action potential at 1 uM (RVb = 140 to 161 +/- 2 to 8 ms); assay type: functional, Cavia porcellus, Cardiac ventricle; how it was run: as §2
[12] = Antiarrhythmic activity in sinusoidal alternating current-induced guinea pig left atrium assessed as increase in current strength at which extra beats occur measured every 30 mins; assay type: functional, tissue-based; details: Cavia porcellus, Cardiac atrium, 0.5 h; how it was run: as §1
[13] = Cardioprotective effect in Langendorff perfused guinea pig spontaneously beating […] assessed as intraventicular conduction time at 0.001 uM (RVb = 19 to 24 +/- 1 to 2 ms); assay type: functional; details: Cavia porcellus; how it was run: as §2
[14] = Cardioprotective effect in Langendorff perfused guinea pig spontaneously beating […] assessed as atrioventicular conduction time at 0.1 uM (RVb = 50 to 55 +/- 1 to 4 ms); assay type: functional; details: Cavia porcellus; how it was run: as §2
[15] = Negative inotropic activity against potassium-induced contraction in guinea pig left atrium assessed as decrease in developed tension at 50 uM relative to control; assay type: functional, Cavia porcellus, Cardiac atrium; set-up: scale not given: the % may be the effect or the level left
[16] = Cardioprotective effect in Langendorff perfused guinea pig spontaneously beating […] assessed as duration of ventricular action potential at 10 uM (RVb = 140 to 161 +/- 2 to 8 ms); assay type: functional, Cavia porcellus, Cardiac ventricle; how it was run: as §2
Heart [17] = assay: Cardioprotective effect in Langendorff perfused guinea pig spontaneously beating […] assessed as heart rat at 0.1 uM (RVb = 175 to 190 +/- 5 to 11 bpm); assay type: functional, Cavia porcellus
[18] = Cardioprotective effect in Langendorff perfused guinea pig spontaneously beating […] assessed as duration of ventricular action potential at 0.001 uM (RVb = 140 to 161 +/- 2 to 8 ms); assay type: functional, Cavia porcellus, Cardiac ventricle; how it was run: as §2
[19] = Cardioprotective effect in Langendorff perfused guinea pig spontaneously beating […] assessed as atrioventicular conduction time at 0.001 uM (RVb = 50 to 55 +/- 1 to 4 ms); assay type: functional; details: Cavia porcellus; how it was run: as §2
Heart [20] = assay: Cardioprotective effect in Langendorff perfused guinea pig spontaneously beating […] assessed as heart rat at 0.01 uM (RVb = 175 to 190 +/- 5 to 11 bpm); assay type: functional, Cavia porcellus
[21] = Cardioprotective effect in Langendorff perfused guinea pig spontaneously beating […] assessed as atrioventicular conduction time at 10 uM (RVb = 50 to 55 +/- 1 to 4 ms); assay type: functional; details: Cavia porcellus; how it was run: as §2
[22] = Cardioprotective effect in Langendorff perfused guinea pig spontaneously beating […] assessed as intraventicular conduction time at 1 uM (RVb = 19 to 24 +/- 1 to 2 ms); assay type: functional; details: Cavia porcellus; how it was run: as §2
[23] = Cardioprotective effect in Langendorff perfused guinea pig spontaneously beating […] assessed as intraventicular conduction time at 0.01 uM (RVb = 19 to 24 +/- 1 to 2 ms); assay type: functional; details: Cavia porcellus; how it was run: as §2
[24] = Cardioprotective effect in Langendorff perfused guinea pig spontaneously beating […] assessed as duration of ventricular action potential at 0.1 uM (RVb = 140 to 161 +/- 2 to 8 ms); assay type: functional, Cavia porcellus, Cardiac ventricle; how it was run: as §2
[25] = Negative chronotropic activity against potassium-induced contraction in guinea pig left atrium assessed as decrease atrial rate at 50 uM relative to control; assay type: functional, Cavia porcellus, Cardiac atrium; set-up: scale not given: the % may be the effect or the level left
[26] = Cardioprotective effect in Langendorff perfused guinea pig spontaneously beating […] assessed as intraventicular conduction time at 0.1 uM (RVb = 19 to 24 +/- 1 to 2 ms); assay type: functional; details: Cavia porcellus; how it was run: as §2
Heart [27] = assay: Cardioprotective effect in Langendorff perfused guinea pig spontaneously beating […] assessed as heart rat at 10 uM (RVb = 175 to 190 +/- 5 to 11 bpm); assay type: functional, Cavia porcellus
[28] = Negative chronotropic activity against potassium-induced contraction in guinea pig left atrium assessed as decrease atrial rate; assay type: functional, tissue-based; details: Cavia porcellus, Cardiac atrium
[29] = Cardioprotective effect in Langendorff perfused guinea pig spontaneously beating […] assessed as atrioventicular conduction time at 1 uM (RVb = 50 to 55 +/- 1 to 4 ms); assay type: functional; details: Cavia porcellus; how it was run: as §2
[30] = Ratio of compound to auinidine for antiarrhythmic activity in sinusoidal alternating current-induced guinea pig left atrium; assay type: functional, Cavia porcellus, Cardiac atrium
How it was run: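 The antiarrhythmic EC50 was taken from the ac-arrhythmia threshold rise in 1 Hz-driven guinea pig left atria, using probit analysis.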

[31] = Cardioprotective effect in Langendorff perfused guinea pig spontaneously beating […] assessed as duration of ventricular action potential at 0.01 uM (RVb = 140 to 161 +/- 2 to 8 ms); assay type: functional, Cavia porcellus, Cardiac ventricle; how it was run: as §2
[32] = Negative chronotropic activity against potassium-induced contraction in guinea pig left atrium assessed as decrease atrial rate at 100 uM relative to control; assay type: functional, Cavia porcellus, Cardiac atrium; set-up: scale not given: the % may be the effect or the level left
[33] = Antiarrhythmic activity in sinusoidal alternating current-induced guinea pig left atrium assessed as increase in current strength at which extra beats occur at 5 uM measured every 30 mins; assay type: functional, Cavia porcellus, Cardiac atrium; how it was run: as §1
Aorta [34] = assay: Vasorelaxant activity in potassium depolarized guinea pig aortic strip assessed as inhibition of calcium-induced contraction at 100 uM; assay type: functional; details: Cavia porcellus
[35] = Negative inotropic activity against potassium-induced contraction in guinea pig left atrium assessed as decrease in developed tension at 10 uM relative to control; assay type: functional, Cavia porcellus, Cardiac atrium; set-up: scale not given: the % may be the effect or the level left
[36] = […] chronotropic activity against potassium-induced contraction in guinea pig left atrium assessed as decrease atrial rate at 100 uM relative to control; assay type: functional, Cavia porcellus, Cardiac atrium; set-up: scale not given: the % may be the effect or the level left
[37] = Negative inotropic activity against potassium-induced contraction in guinea pig left atrium assessed as decrease in developed tension at 0.5 uM relative to control; assay type: functional, Cavia porcellus, Cardiac atrium; set-up: scale not given: the % may be the effect or the level left
[38] = Negative inotropic activity against potassium-induced contraction in guinea pig left atrium assessed as decrease in developed tension at 5 uM relative to control; assay type: functional, Cavia porcellus, Cardiac atrium; set-up: scale not given: the % may be the effect or the level left
[39] = Antiarrhythmic activity in sinusoidal alternating current-induced guinea pig left atrium assessed as increase in current strength at which extra beats occur at 1 uM measured every 30 mins; assay type: functional, Cavia porcellus, Cardiac atrium; how it was run: as §1
[40] = Antiarrhythmic activity in sinusoidal alternating current-induced guinea pig left atrium assessed as increase in current strength at which extra beats occur at 0.5 uM measured every 30 mins; assay type: functional, Cavia porcellus, Cardiac atrium; how it was run: as §1

## Cc1cccc(C)c1NC[C@@H]1CCCN2CCCC[C@H]12
[1]
  EC50: 0.023 µM
[2]
  Activity: 40%
Aorta [3]
  inhibition at 50 µM: 27%
[4]
  Activity: 75%
[5]
  Activity: 28%

## Cc1cccc(C)c1NCC[C@@H]1CCCN2CCCC[C@H]12
Heart [6]
  Activity: 142 bpm
[7]
  AV conduction time: 56 ms
[8]
  Activity: 208%
[9]
  intraventricular conduction time: 21 ms
Heart [10]
  Activity: 182 bpm
[11]
  Activity: 170 ms
[12]
  EC50: 0.46 µM
[13]
  intraventricular conduction time: 19 ms
[14]
  AV conduction time: 57 ms
[15]
  Activity: 89%
[16]
  Activity: 175 ms
Heart [17]
  Activity: 163 bpm
[18]
  Activity: 154 ms
[19]
  AV conduction time: 53 ms
[1]
  EC50: 0.34 µM
Heart [20]
  Activity: 171 bpm
[21]
  AV conduction time: 59 ms
[22]
  intraventricular conduction time: 20 ms
[23]
  intraventricular conduction time: 19 ms
[24]
  Activity: 160 ms
[25]
  Activity: 72%
[26]
  intraventricular conduction time: 20 ms
Aorta [3]
  inhibition at 50 µM: 28%
Heart [27]
  Activity: 136 bpm
[28]
  EC50: 6.89 µM
[29]
  AV conduction time: 58 ms
[30]
  Ratio: 3
[31]
  Activity: 157 ms

## O=C(Cn1nc2ccc(Cl)cc2n1)NC[C@@H]1CCCN2CCCC[C@H]12
[32]
  Activity: 27%
[33]
  Activity: 28%
[1]
  EC50: 0.074 µM
Aorta [34]
  inhibition at 100 µM: 26%
[35]
  Activity: 92%

## COc1cc(C(=O)NC[C@@H]2CCCN3CCCC[C@H]23)cc(OC)c1OC
[12]
  EC50: 2.62 µM
[1]
  EC50: 0.017 µM
Aorta [34]
  inhibition at 100 µM: 7%
[36]
  Activity: 11%
[37]
  Activity: 79%
[5]
  Activity: 56%

## COc1ccc2c(c1)nc(Cc1ccccc1)c(=O)n2C[C@H]1CCCN2CCCC[C@@H]12
[38]
  Activity: 86%
[1]
  EC50: 0.11 µM
[2]
  Activity: 62%
[39]
  Activity: 14%
Aorta [3]
  inhibition at 50 µM: 18%
[28]
  EC50: 2.75 µM

## O=C(Cn1nc2ccccc2n1)NC[C@@H]1CCCN2CCCC[C@H]12
[32]
  Activity: 34%
[15]
  Activity: 98%
[1]
  EC50: 0.035 µM
Aorta [34]
  inhibition at 100 µM: 4%
[40]
  Activity: 26%
